Laboratory results from ChEMBL document CHEMBL4038273, “MAO enzymes inhibitory activity of new benzimidazole derivatives including hydrazone and propargyl side chains” (Eur J Med Chem, 2017).

Experiments:
[1] = target: T1, Amine oxidase [flavin-containing] B (Homo sapiens, UniProt P27338); test: (§1) Inhibition of recombinant human MAO-B expressed in baculovirus infected BTI insect cells using tyramine as substrate pretreated for 30 mins followed by substrate addition incubated for 30 mins measured at 5 mins interval by horse-radish peroxidase/amplex red-based fluorometric method; assay type: cell-based
T1 sequence (P27338 whole entry): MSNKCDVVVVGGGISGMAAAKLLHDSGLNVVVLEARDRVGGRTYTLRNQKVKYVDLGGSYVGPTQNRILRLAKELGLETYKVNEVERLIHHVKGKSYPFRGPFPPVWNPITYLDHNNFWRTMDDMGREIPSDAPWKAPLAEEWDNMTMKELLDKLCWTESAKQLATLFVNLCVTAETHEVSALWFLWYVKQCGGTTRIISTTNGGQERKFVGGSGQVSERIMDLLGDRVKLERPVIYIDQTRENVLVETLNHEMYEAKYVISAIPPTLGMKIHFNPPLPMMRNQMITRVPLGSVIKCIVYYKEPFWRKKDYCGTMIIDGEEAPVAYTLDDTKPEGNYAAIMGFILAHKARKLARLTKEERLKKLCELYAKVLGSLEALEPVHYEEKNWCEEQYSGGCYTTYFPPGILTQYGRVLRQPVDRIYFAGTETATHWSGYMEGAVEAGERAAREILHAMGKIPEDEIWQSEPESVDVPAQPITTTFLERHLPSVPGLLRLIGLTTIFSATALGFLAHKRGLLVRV

[2] = target: T2, Amine oxidase [flavin-containing] A (Homo sapiens, UniProt P21397); test: (§2) Inhibition of recombinant human MAO-A expressed in baculovirus infected BTI insect cells using tyramine as substrate pretreated for 30 mins followed by substrate addition incubated for 30 mins measured at 5 mins interval by horse-radish peroxidase/amplex red-based fluorometric method
T2 sequence (P21397 whole entry): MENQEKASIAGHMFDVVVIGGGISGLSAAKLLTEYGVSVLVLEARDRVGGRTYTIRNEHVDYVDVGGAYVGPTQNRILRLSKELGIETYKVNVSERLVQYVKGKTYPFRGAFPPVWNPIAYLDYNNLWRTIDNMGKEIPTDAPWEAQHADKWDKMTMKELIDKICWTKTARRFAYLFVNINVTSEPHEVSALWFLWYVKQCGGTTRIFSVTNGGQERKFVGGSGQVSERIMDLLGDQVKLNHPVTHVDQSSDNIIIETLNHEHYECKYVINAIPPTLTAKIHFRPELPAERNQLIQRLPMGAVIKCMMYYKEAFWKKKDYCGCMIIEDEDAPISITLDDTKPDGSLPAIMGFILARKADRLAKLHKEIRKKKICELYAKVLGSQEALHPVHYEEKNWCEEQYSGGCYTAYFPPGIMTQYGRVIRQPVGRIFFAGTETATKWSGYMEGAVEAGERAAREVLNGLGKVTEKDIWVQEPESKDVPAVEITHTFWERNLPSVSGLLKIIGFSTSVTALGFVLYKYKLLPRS
How it was run: (§3)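 Recombinant hMAO-A (0.5 U/mL stock) or hMAO-B (0.64 U/mL stock) in phosphate buffer, preincubated with inhibitor (solutions 10^-3 to 10^-9 M in 2% DMSO) for 30 min at 37°C. Background-subtracted against DMSO control; quadruplicate.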

Homo sapiens = species on record: Homo sapiens; test: Selectivity index, ratio of IC50 for recombinant human MAO-A expressed in baculovirus infected BTI insect cells to IC50 for recombinant human MAO-B expressed in baculovirus infected BTI insect cells
How it was run: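 Selectivity index calculated as IC50(MAO-A)/IC50(MAO-B), with both IC50 values from the fluorometric tyramine/HRP/Amplex Red inhibition assay.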

[3] = target: T2, Amine oxidase [flavin-containing] A; test: as §2, with “cells at 10^-4 to 10^-3 uM” for “cells”, “method relative to control” for “method”; conditions: 0.5 h
How it was run: as §3, with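 “37°C. Working solution (HRP, Amplex Red, tyramine) then added for 30 min at 37°C, with fluorescence (Ex/Em 535/587 nm) read every 5 min.” for “37°C.”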

[4] = target: T1, Amine oxidase [flavin-containing] B; test: as §1, with “cells at 10^-4 to 10^-3 uM” for “cells”; conditions: 0.5 h
How it was run: as §3, with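 “37°C. Working solution (HRP, Amplex Red, tyramine) then added for 30 min at 37°C, with fluorescence (Ex/Em 535/587 nm) read every 5 min.” for “37°C.”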

| SMILES | IC50 [1] [µM] | IC50 [2] [µM] | Ratio IC50 (Homo sapiens) | inhibition (INH) [3] | inhibition (INH) [4] |
| --- | --- | --- | --- | --- | --- |
| C#CCn1c(-c2ccc(C(=O)N/N=C/c3cc(OC)cc(OC)c3)cc2)nc2ccccc21 | 25.2 | ≥ 100 | > 3.96 | < 50% |  |
| C#CCn1c(-c2ccc(C(=O)N/N=C/c3ccc(OC)cc3)cc2)nc2ccccc21 | 1.94 | 43.3 | 22.3 |  |  |
| C#CCn1c(-c2ccc(C(=O)N/N=C/c3ccc[nH]3)cc2)nc2ccccc21 | ≥ 1000 | ≥ 1000 |  | Not Active | Not Active |
| C#CCn1c(-c2ccc(C(=O)N/N=C/c3cc(O)cc(O)c3)cc2)nc2ccccc21 | 10.3 | 19.6 | 1.9 |  |  |
| C#CCn1c(-c2ccc(C(=O)N/N=C/c3ccccc3OC)cc2)nc2ccccc21 | ≥ 1000 | ≥ 1000 |  | Not Active | Not Active |
| C#CCn1c(-c2ccc(C(=O)N/N=C/c3ccc([N+](=O)[O-])s3)cc2)nc2ccccc21 | 0.881 | 27.1 | 30.7 |  |  |
| C#CCn1c(-c2ccc(C(=O)N/N=C/c3ccc(O)cc3)cc2)nc2ccccc21 | 1.97 | 2.82 | 1.43 |  |  |
| C#CCn1c(-c2ccc(C(=O)N/N=C/c3cccs3)cc2)nc2ccccc21 | ≥ 100 | ≥ 1000 |  | Not Active | Not Active |
| C#CCn1c(-c2ccc(C(=O)N/N=C/c3cccc(O)c3)cc2)nc2ccccc21 | ≥ 1000 | ≥ 1000 |  | Not Active | Not Active |
| C#CCn1c(-c2ccc(C(=O)N/N=C/c3cccn3C)cc2)nc2ccccc21 | 12.2 | ≥ 100 | > 8.22 | < 50% |  |
| C#CCn1c(-c2ccc(C(=O)N/N=C/c3cccc(OC)c3)cc2)nc2ccccc21 | 12.6 | ≥ 100 | > 7.93 | < 50% |  |
| C#CCn1c(-c2ccc(C(=O)N/N=C/c3ccc(Cl)cc3)cc2)nc2ccccc21 | 10.2 | ≥ 100 | > 9.85 | < 50% |  |
| C#CCn1c(-c2ccc(C(=O)N/N=C/c3cccc(OC)c3OC)cc2)nc2ccccc21 | 18.5 | 53.5 | 2.89 |  |  |
